A word on the T/C: it is the result in the treated group divided by that in the control group, in per cent.

Our source for the Dose, T/C and Weight change values is ChEMBL document CHEMBL1123555, “1,2-Bis(sulfonyl)hydrazines. 3. Effects of structural modification on antineoplastic activity” (1987).

The species entered for assay [1] is Mus musculus. The assay can be described thus: Antitumor activity against B16 melanoma cells in mice, activity is expressed as optimal effective dose. The format is functional. A digest of the protocol: (§1)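 Transplanted tumor in mice, given i.p. once daily for 6 consecutive days starting 24 h after implantation. Doses span 10-150 mg/kg per day as fine suspensions homogenized in a few drops of 20% aqueous Tween 80 and made up with isotonic saline. Groups of five; vehicle-injected tumor-bearing controls. %T/C = mean survival time treated/control × 100. Value is the daily dose giving maximum %T/C.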

The subject of the next assay is L1210. The assay is described as follows: Antitumor activity against L1210 leukemia cells in mice, activity is expressed as optimal effective dose. The format is functional, Mus musculus. A digest of the protocol: as §1
Assay [2] can be described thus: Antitumor activity against B16 melanoma cells in mice, activity is expressed as average survival time of treated/control animals x 100. The format is functional, Mus musculus. A digest of the protocol:
(§2)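 Compound given ip as a fine suspension (homogenized in drops of 20% aqueous Tween 80, made to volume with isotonic saline) at 10-150 mg/kg per day, once daily for 6 consecutive days starting 24 h after implantation. Vehicle-injected tumor-bearing controls were included. Read-out was survival time; body-weight change over therapy was the toxicity indicator.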

Assay [3] can be described thus: Antitumor activity against mouse B16 melanoma cells, calculated as average change in body weight from onset to termination of therapy. The format is functional. A digest of the protocol: (§3)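 Tumor-bearing mice in groups of five, dosed i.p. daily for 6 days from 24 h post-implantation with suspensions in Tween 80/isotonic saline at 10-150 mg/kg per day; vehicle controls run alongside. Mice weighed during the experiment. Average percent body-weight change from onset to termination of therapy was taken as the toxicity index, reported at the optimal-survival dose.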

Assay [4] is filed under the species Mus musculus. The assay can be described thus: Antitumor activity against L1210 leukemia cells in mice, activity is expressed as optimal effective dose. The format is functional. A digest of the protocol: as §1
The species entered for assay [5] is Mus musculus. The assay is described as follows: Antitumor activity against L1210 leukemia cells in mice calculated as average change in body weight from onset to termination of therapy. The format is functional. A digest of the protocol: as §3
For assay [6], the species on record is Mus musculus. The assay is described as follows: Antitumor activity against B16 melanoma cells in mice. Activity is expressed as optimal effective dose. The format is functional. A digest of the protocol:
as §1

Assay [7] is filed under the species Mus musculus. The assay is described as follows: Antitumor activity against L1210 leukemia cells in mice (activity expressed as average survival time of treated/control animals x 100). The format is functional. A digest of the protocol: as §2
For assay [8], the species on record is Mus musculus. The assay can be described thus: Antitumor activity against B16 melanoma cells in mice, activity is expressed as optimal effective dose. It is filed as functional. A digest of the protocol: as §1
Assay [9] is filed under the species Mus musculus. The assay is described as follows: Antitumor activity against L1210 leukemia cells in mice, activity is expressed as average survival time of treated/control animals x 100. It is filed as functional. A digest of the protocol:
as §2

Consider `Cc1ccc(S(=O)(=O)N(C)NS(=O)(=O)Cc2ccccc2)cc1`, for which the Dose in the assay listed under Mus musculus [1] and with L1210 was 50 mg/kg in each case. The compound further yielded a T/C in assay [2] of 172%. Further, in [3], the Weight change is -2.4%.

As to `CN(NS(=O)(=O)/C=C/c1ccccc1)S(=O)(=O)/C=C/c1ccccc1`, in the assay filed under Mus musculus [1], the Dose is 50 mg/kg. The Weight change in [3] was 2%.

As to `COc1ccc(S(=O)(=O)NN(C)S(=O)(=O)c2ccc(Br)cc2)cc1`, the Dose in the assay filed under Mus musculus [1] and in the assay filed under Mus musculus [4] was 100 mg/kg throughout. The values for the Weight change (in assay [3]; in the assay listed under Mus musculus [5]) were 1.3% and 7.8%, respectively.

Regarding `COc1ccc(S(=O)(=O)NN(C)S(=O)(=O)c2ccc(Cl)cc2)cc1`, the figures for the Dose in the assay filed under Mus musculus [6] and in the assay on L1210 were 50 mg/kg and 150 mg/kg, respectively. Also, the T/C in [2] was determined as 189%; in the assay listed under Mus musculus [7], 130%. The Weight change is listed as 1% in assay [3] and -4.3% in the assay filed under Mus musculus [5].

On to `COc1ccc(S(=O)(=O)N(C)NS(=O)(=O)c2ccccc2[N+](=O)[O-])cc1`, for which the Dose in the assay listed under Mus musculus [1] came out at 150 mg/kg. This compound also displayed a T/C in assay [2] of 158%. Also, the Weight change in assay [3] is recorded as 1.5%.

Take `CN(NS(=O)(=O)c1ccc2ccccc2c1)S(=O)(=O)c1ccc2ccccc2c1`: the figures for the Dose in the assay filed under Mus musculus [1] and in the assay listed under Mus musculus [4] were 100 mg/kg and 150 mg/kg, respectively. In addition, the Weight change in assay [3] is 4.6%; in the assay listed under Mus musculus [5] it was -3.3%.

Compound `CN(NS(=O)(=O)c1ccccc1)S(=O)(=O)c1ccc(Br)cc1` displayed a T/C in assay [2] of 160%. Further, the Weight change in assay [3] is 1.5%. The Dose in the assay filed under Mus musculus [8] is 100 mg/kg.

As for `CN(NS(=O)(=O)c1ccc(Br)cc1)S(C)(=O)=O`, the Dose in the assay listed under Mus musculus [1] is 100 mg/kg; in the assay filed under Mus musculus [4], 40 mg/kg. For the same compound, the T/C is on record as 235% in assay [2] and 191% in the assay listed under Mus musculus [7]. Also, the Weight change in [3] was -11.4%; in the assay listed under Mus musculus [5], 6.3%.

For the compound `COc1ccc(S(=O)(=O)N(CCCl)NS(=O)(=O)c2ccccc2)cc1`, the results for the Dose in the assay listed under Mus musculus [6] and in the assay listed under Mus musculus [4] were 12.5 mg/kg and 10 mg/kg, respectively. Moreover, the T/C was found to be 138% in assay [2] and 136% in the assay listed under Mus musculus [7]. The values for the Weight change (in assay [3]; in the assay filed under Mus musculus [5]) were -2.8% and 4.8%, respectively.

In turn, `CN(NS(=O)(=O)c1ccc(Br)cc1)S(=O)(=O)Cc1ccccc1` came in with a Dose in the assay listed under Mus musculus [1] of 50 mg/kg. Besides, the Weight change in assay [3] is 4.7%.

In the assay filed under Mus musculus [1], `CCS(=O)(=O)NN(C)S(=O)(=O)c1ccc(Br)cc1` gave a Dose of 30 mg/kg. This compound also yielded a T/C in [2] of 190%. Moreover, in assay [3], the Weight change is 4.5%.

As for `COc1ccc(S(=O)(=O)N(CCCl)NS(C)(=O)=O)cc1`, the Dose in the assay filed under Mus musculus [6] and in the assay listed under Mus musculus [4] was 10 mg/kg throughout. For the same compound, the T/C in [2] is reported as 184%; in the assay filed under Mus musculus [9], 214%. Besides, the Weight change in assay [3] is 3.8%; in the assay listed under Mus musculus [5] it was -10.9%.

Regarding `CN(NS(=O)(=O)c1ccc(Cl)cc1)S(C)(=O)=O`, the Dose in the assay listed under Mus musculus [6] and in the assay with L1210 was 60 mg/kg each time. The T/C in assay [2] was 219%; in the assay listed under Mus musculus [7], 214%. Also, the Weight change is recorded as -8.7% in assay [3] and -9.4% in the assay filed under Mus musculus [5].

On to `CC(=O)Nc1ccc(S(=O)(=O)N(C)NS(=O)(=O)c2ccc(Br)cc2)cc1`, for which, in the assay listed under Mus musculus [1], the Dose came out at 150 mg/kg. Moreover, the Weight change in [3] was -5.7%.

For `Cc1ccc(S(=O)(=O)NN(C)S(C)(=O)=O)cc1`, the Dose is 60 mg/kg in the assay listed under Mus musculus [6] and 40 mg/kg in the assay on L1210. Further, the T/C in assay [2] was 256%; in the assay listed under Mus musculus [7] it was 186%. In addition, the Weight change in assay [3] is listed as -8.6%; in the assay filed under Mus musculus [5], -12.3%.

With `COc1ccc(S(=O)(=O)N(C)NS(=O)(=O)Cc2ccccc2)cc1`, the Dose in the assay filed under Mus musculus [6] and in the assay on L1210 was 50 mg/kg in each case. Also, the results for the T/C (in [2]; in the assay listed under Mus musculus [7]) were 160% and 153%, respectively. In addition, the Weight change in [3] is reported as 2.1%; in the assay listed under Mus musculus [5] it was 1.5%.

For the compound `Cc1ccc(S(=O)(=O)N(C)NS(=O)(=O)c2ccc(Br)cc2)cc1`, the Dose stood at 150 mg/kg in the assay filed under Mus musculus [6] and 50 mg/kg in the assay listed under Mus musculus [4]. In addition, the Weight change was -5.1% in [3] and 5.6% in the assay filed under Mus musculus [5].

In the case of `COc1ccc(S(=O)(=O)N(C)NS(=O)(=O)c2ccc(Br)cc2)cc1`, the Dose in the assay filed under Mus musculus [6] and in the assay listed under Mus musculus [4] was 100 mg/kg each time. In addition, the results for the Weight change (in [3]; in the assay filed under Mus musculus [5]) were -0.1% and 3.4%, respectively.

As to `CN(NS(=O)(=O)/C=C/c1ccccc1)S(=O)(=O)c1ccc(Br)cc1`, in the assay listed under Mus musculus [1], the Dose came to 100 mg/kg. Also, the Weight change in assay [3] is given as 0.7%.

For `CN(NS(C)(=O)=O)S(C)(=O)=O`, the Dose in the assay listed under Mus musculus [1] was determined as 50 mg/kg; in the assay listed under Mus musculus [4] it was 25 mg/kg. The T/C stood at 278% in [2] and 340% in the assay listed under Mus musculus [7]. In addition, the Weight change is -7.9% in [3] and -15.3% in the assay listed under Mus musculus [5].

As to `COc1ccc(S(=O)(=O)NN(C)S(C)(=O)=O)cc1`, the Dose in the assay listed under Mus musculus [1] and in the assay on L1210 was 60 mg/kg each time. Besides, the T/C is 233% in [2] and 221% in the assay filed under Mus musculus [7]. Also, the Weight change in assay [3] is -11.9%; in the assay listed under Mus musculus [5], -13.7%.

On to `Cc1ccc(S(=O)(=O)NN(C)S(=O)(=O)c2ccc(Br)cc2)cc1`, for which, in the assay listed under Mus musculus [4], the Dose came to 100 mg/kg.

Take `CN(NS(=O)(=O)c1ccc(Br)cc1)S(=O)(=O)c1ccc(Br)cc1`: the results for the Dose in the assay listed under Mus musculus [1] and in the assay filed under Mus musculus [4] were 50 mg/kg and 150 mg/kg, respectively. Further, the T/C in assay [2] worked out at 160%. In addition, the figures for the Weight change (in [3]; in the assay filed under Mus musculus [5]) were -3.8% and 1.7%, respectively.

The compound `CN(NS(C)(=O)=O)S(=O)(=O)c1ccc(Br)cc1` yielded a Dose in the assay filed under Mus musculus [1] of 20 mg/kg. Moreover, the T/C in assay [2] was 225%. Moreover, in assay [3], the Weight change is reported as 4.2%.

`CN(NS(=O)(=O)c1ccc2ccccc2c1)S(=O)(=O)c1ccc(Br)cc1`: the Dose in the assay listed under Mus musculus [1] came to 200 mg/kg; in the assay filed under Mus musculus [4], 100 mg/kg. This compound registered a T/C in the assay listed under Mus musculus [7] of 123%. Also, the Weight change in [3] was 3.7%; in the assay filed under Mus musculus [5], 18.3%.

Compound `CN(NS(=O)(=O)c1ccc(Cl)cc1)S(=O)(=O)c1ccc(Br)cc1` displayed a Dose in the assay filed under Mus musculus [1] of 200 mg/kg. For the same compound, the Weight change in assay [3] is 2%.
